Series [1] deals with T1, ATP-binding cassette sub-family C member 2 (Homo sapiens, UniProt Q92887). The series can be described thus: Inhibition of ABCC2 (unknown origin) expressed in MDCK2 cells assessed as inhibition of calcein-AM efflux measured after 30 mins in presence of ABCB1 inhibitor GF120918 and ABCC1 inhibitor MK-571 by flow cytometry. Type of series: cell-based, MDCK-II.
Series [2] addresses T1, ATP-binding cassette sub-family C member 2. The series can be described thus: Inhibition of ABCC2 (unknown origin) expressed in human Flp-InTM-293 cells assessed as inhibition of calcein-AM efflux at 5 uM measured after 30 mins in presence of ABCB1 inhibitor GF120918 and ABCC1 inhibitor MK-571 by flow cytometry. Type of series: cell-based. Conditions: 0.5 h; call rule not given here. An outline of the steps:
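A confirmatory calcein-AM efflux assay was run the same way in Flp-In-293 cells stably transfected with ABCC2 (pcDNA5-FRT-ABCC2 plus pOG44, by electroporation) and in parental Flp-In-293 cells. Fluorescence was read by flow cytometry, with % inhibition computed against the parental line.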

Series [3] shares this target. Description: Inhibition of ABCC2 (unknown origin) expressed in MDCK2 cells assessed as inhibition of calcein-AM efflux at 5 uM measured after 30 mins in presence of ABCB1 inhibitor GF120918 and ABCC1 inhibitor MK-571 by flow cytometry. Type of series: cell-based. Conditions: mdck-ii, 0.5 h. An outline of the steps: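 Parental and ABCC2-transfected MDCKII cells were seeded at 3 × 10³ cells/well and grown 48 h at 37 °C in 5% CO2. They were then loaded with 25 nM calcein-AM in the presence of GF120918 and […] MK-571. Intracellular fluorescence was read by flow cytometry in the 525/50 nm channel, collecting ≥5000 events.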

A short description of series [4]: Cytotoxicity against wild-type MDCK2 cells measured after 72 hrs by MTT assay. The format is toxicity, cell-based, Canis lupus familiaris, MDCK-II. Conditions: dog. An outline of the steps: (§1)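 MTT assay in parental and ABCC2-transfected MDCKII cells. Cells were seeded so that they stayed below confluence over 72 h at 37 °C, then exposed to compound from […] for 72 h. MTT at 5 mg/mL was added for 3 h. Formazan was dissolved in DMSO/isopropanol 1:1, and A570 was read and corrected at 690 nm. Mean ± SD of at least three independent experiments; DMSO-only controls run in parallel.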

Series [5] can be described thus: Cytotoxicity against MDCK2 cells expressing ABCC2 measured after 72 hrs by MTT assay. Conditions: dog. The format is toxicity, cell-based, Canis lupus familiaris, MDCK-II. An outline of the steps:
as §1
Background: Tetrazolium assays rely on reduction of a dye to a coloured formazan, in cell work by metabolically active cells.

T1 sequence (Q92887 whole entry): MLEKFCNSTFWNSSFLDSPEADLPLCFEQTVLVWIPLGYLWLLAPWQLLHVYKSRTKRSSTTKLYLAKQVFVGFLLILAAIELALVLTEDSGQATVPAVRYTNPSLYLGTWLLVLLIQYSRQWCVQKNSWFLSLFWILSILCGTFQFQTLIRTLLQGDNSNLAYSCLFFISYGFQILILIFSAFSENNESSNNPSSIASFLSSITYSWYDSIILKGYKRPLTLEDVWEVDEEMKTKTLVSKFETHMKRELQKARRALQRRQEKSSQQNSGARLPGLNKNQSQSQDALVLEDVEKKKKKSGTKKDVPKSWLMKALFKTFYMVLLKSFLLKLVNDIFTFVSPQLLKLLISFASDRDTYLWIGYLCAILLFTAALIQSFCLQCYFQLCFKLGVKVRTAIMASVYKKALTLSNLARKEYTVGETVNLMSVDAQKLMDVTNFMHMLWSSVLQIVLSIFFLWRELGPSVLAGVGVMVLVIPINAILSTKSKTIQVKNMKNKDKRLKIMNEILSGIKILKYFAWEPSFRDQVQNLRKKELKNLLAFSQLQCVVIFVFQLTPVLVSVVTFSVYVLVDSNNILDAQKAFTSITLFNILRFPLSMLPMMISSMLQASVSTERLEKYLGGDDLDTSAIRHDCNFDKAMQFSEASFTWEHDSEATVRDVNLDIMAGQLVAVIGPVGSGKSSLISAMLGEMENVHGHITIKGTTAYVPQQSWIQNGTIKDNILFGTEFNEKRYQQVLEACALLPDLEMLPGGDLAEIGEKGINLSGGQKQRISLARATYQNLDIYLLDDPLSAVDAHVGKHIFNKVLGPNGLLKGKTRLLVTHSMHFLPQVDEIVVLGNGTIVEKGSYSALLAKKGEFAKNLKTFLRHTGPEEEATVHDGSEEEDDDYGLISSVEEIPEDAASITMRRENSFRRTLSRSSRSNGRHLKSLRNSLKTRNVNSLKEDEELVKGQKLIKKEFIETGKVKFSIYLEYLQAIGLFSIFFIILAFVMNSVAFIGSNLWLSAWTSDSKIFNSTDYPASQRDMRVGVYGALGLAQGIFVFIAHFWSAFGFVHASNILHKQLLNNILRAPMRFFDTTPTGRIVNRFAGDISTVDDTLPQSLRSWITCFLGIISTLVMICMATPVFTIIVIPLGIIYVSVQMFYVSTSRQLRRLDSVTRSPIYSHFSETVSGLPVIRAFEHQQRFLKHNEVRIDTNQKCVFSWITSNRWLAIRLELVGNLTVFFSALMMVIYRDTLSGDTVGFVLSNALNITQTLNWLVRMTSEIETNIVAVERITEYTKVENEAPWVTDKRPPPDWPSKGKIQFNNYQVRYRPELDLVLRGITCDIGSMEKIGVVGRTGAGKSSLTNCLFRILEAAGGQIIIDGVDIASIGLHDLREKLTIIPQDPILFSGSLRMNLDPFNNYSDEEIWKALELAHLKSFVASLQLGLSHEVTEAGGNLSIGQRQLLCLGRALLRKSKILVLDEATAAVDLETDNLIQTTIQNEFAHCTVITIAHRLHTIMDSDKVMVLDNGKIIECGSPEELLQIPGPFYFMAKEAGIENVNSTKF

As a reminder, the IC50 is the concentration that inhibits the measured activity by half. As to `CCCCn1cc(/C=C2\Oc3cc(O)cc(O)c3C2=O)c2cc(OC)ccc21`, the IC50 in series [1] was 13.9 µM. For the same molecule, the “inhibition (INH)” value in series [2] and in series [3] was “Active” in each case.

For `CCCCn1c(/C=C2\Oc3cc(O)cc(O)c3C2=O)cc2ccccc21`, the IC50 in series [1] was 9 µM. Moreover, the “inhibition (INH)” value in series [2] and in series [3] was “Active” in each case.

For the molecule `Cn1c(/C=C2\Oc3cc(O)cc(O)c3C2=O)cc2ccccc21`, in series [1], the IC50 is 11.1 µM. In addition, the “inhibition (INH)” value in series [2] and in series [3] was “Active” each time.

Consider `CC(C)=CCn1cc(/C=C2\Oc3cc(O)cc(O)c3C2=O)c2ccccc21`, for which, in series [1], the 50% inhibitory concentration (IC50) was 10.6 µM. For the same molecule, the “inhibition (INH)” value in series [2] and in series [3] was “Active” throughout.

Take `O=C1/C(=C/c2cn(CC3CCCCC3)c3ccccc23)Oc2cc(O)cc(O)c21`: in series [1], the IC50 is 10.5 µM. In addition, the “inhibition (INH)” value in series [2] and in series [3] was “Active” each time.

As to `O=C1/C(=C/c2cn(Cc3ccccc3)c3ccccc23)Oc2cc(O)cc(O)c21`, the half-maximal inhibitory concentration (IC50) in series [1] is 12.2 µM. For the same molecule, the “inhibition (INH)” value in series [2] and in series [3] was “Active” in each case.

`COc1cccc(Cn2cc(/C=C3\Oc4cc(O)cc(O)c4C3=O)c3ccccc32)c1`: the IC50 in series [1] is 17.5 µM. Moreover, the “inhibition (INH)” value in series [2] and in series [3] was “Active” in each case.

On to `O=C1/C(=C/c2cn(Cc3cccc(Br)c3)c3ccccc23)Oc2cc(O)cc(O)c21`, for which, in series [1], the 50% inhibitory concentration (IC50) is 14.4 µM. The “inhibition (INH)” value in series [2] and in series [3] was “Active” throughout.

Turning to `CCCCn1c(C)c(/C=C2\Oc3cc(O)cc(O)c3C2=O)c2ccccc21`, the IC50 in series [1] was 11.4 µM. The “inhibition (INH)” value in series [2] and in series [3] was “Active” in each case.

Regarding `CCCCn1cc(/C=C2\Oc3cc(O)cc(O)c3C2=O)c2cccc(C)c21`, in series [1], the half-maximal inhibitory concentration (IC50) was 4.5 µM. Further, the IC50 at 72 h in series [4] and in series [5] was above 50 µM each time. The “inhibition (INH)” value in series [2] and in series [3] was “Active” throughout.

`CCCCn1cc(/C=C2\Oc3cc(O)cc(O)c3C2=O)c2cccc(OC)c21`: the IC50 in series [1] is 6.3 µM. The “inhibition (INH)” value in series [2] and in series [3] was “Active” each time.

Turning to `CCCCn1cc(/C=C2\Oc3cc(O)cc(O)c3C2=O)c2cc(C)ccc21`, in series [1], the IC50 is 4.8 µM. The IC50 at 72 h in series [4] and in series [5] was above 50 µM throughout. Moreover, the “inhibition (INH)” value in series [2] and in series [3] was “Active” throughout.

In the case of `CCn1cc(/C=C2\Oc3cc(O)cc(O)c3C2=O)c2cc(Br)ccc21`, the IC50 in series [1] is 17.8 µM. Further, the “inhibition (INH)” value in series [2] and in series [3] was “Active” in each case.

On to `Cn1cc(/C=C2\Oc3cc(O)cc(O)c3C2=O)c2cc(Br)ccc21`, for which the IC50 in series [1] is 4.5 µM. Besides, the IC50 at 72 h in series [4] and in series [5] was above 50 µM in each case. In addition, the “inhibition (INH)” value in series [2] and in series [3] was “Active” in each case.

`O=C1/C(=C/c2cn(CC3CCCCC3)c3ccc(Br)cc23)Oc2cc(O)cc(O)c21`: the IC50 in series [1] was 15.8 µM. Also, the “inhibition (INH)” value in series [2] and in series [3] was “Active” each time.

As to `CCCCn1c(/C=C2\Oc3cc(O)cc(O)c3C2=O)c(C)c2ccccc21`, the IC50 in series [1] was 8.2 µM. The “inhibition (INH)” value in series [2] and in series [3] was “Active” throughout.

For the molecule `CCCCn1cc(/C=C2\Oc3cc(O)cc(O)c3C2=O)c2cc(Br)ccc21`, the IC50 in series [1] is 15.4 µM. Also, the “inhibition (INH)” value in series [2] and in series [3] was “Active” each time.

As for `COc1ccc2c(c1)c(/C=C1\Oc3cc(O)cc(O)c3C1=O)cn2Cc1cccc(Br)c1`, in series [1], the IC50 was 7.3 µM. The “inhibition (INH)” value in series [2] and in series [3] was “Active” in each case.

On to `COc1ccc2c(c1)c(/C=C1\Oc3cc(O)cc(O)c3C1=O)cn2CC1CCCCC1`, for which the IC50 in series [1] is 4.1 µM. Besides, the IC50 at 72 h in series [4] and in series [5] was above 50 µM throughout. In addition, the “inhibition (INH)” value in series [2] and in series [3] was “Active” each time.

(Values after ChEMBL document CHEMBL3865809, “2-Indolylmethylenebenzofuranones as first effective inhibitors of ABCC2” (Eur J Med Chem, 2016).)
